What was measured:
Aminopeptidase N = Aminopeptidase N (Homo sapiens, UniProt P15144); experiment: Inhibition of aminopeptidase N
Method in brief: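 Enzyme and inhibitor were preincubated in sodium phosphate buffer (50 mM, pH 7.2) for 30 min at 37 °C. L-leucine p-nitroanilide was then added and incubated a further 60 min at 37 °C. Absorbance at 405 nm was used to calculate inhibition rates.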

[1] = target: 72 kDa type IV collagenase (Homo sapiens, UniProt P08253); experiment: Inhibition of MMP2
Method in brief: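 Run in borate buffer (50 mM, pH 8.5) with succinylated gelatin as substrate. Enzyme and inhibitor were preincubated 30 min at 37 °C, then substrate was added for 60 min at 37 °C. Picrylsulfonic acid (0.03%) was added for 20 min at room temperature. Absorbance was read at 450 nm, and % inhibition was calculated against uninhibited and blank wells.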

Aminopeptidase N, sequence (P15144 whole entry): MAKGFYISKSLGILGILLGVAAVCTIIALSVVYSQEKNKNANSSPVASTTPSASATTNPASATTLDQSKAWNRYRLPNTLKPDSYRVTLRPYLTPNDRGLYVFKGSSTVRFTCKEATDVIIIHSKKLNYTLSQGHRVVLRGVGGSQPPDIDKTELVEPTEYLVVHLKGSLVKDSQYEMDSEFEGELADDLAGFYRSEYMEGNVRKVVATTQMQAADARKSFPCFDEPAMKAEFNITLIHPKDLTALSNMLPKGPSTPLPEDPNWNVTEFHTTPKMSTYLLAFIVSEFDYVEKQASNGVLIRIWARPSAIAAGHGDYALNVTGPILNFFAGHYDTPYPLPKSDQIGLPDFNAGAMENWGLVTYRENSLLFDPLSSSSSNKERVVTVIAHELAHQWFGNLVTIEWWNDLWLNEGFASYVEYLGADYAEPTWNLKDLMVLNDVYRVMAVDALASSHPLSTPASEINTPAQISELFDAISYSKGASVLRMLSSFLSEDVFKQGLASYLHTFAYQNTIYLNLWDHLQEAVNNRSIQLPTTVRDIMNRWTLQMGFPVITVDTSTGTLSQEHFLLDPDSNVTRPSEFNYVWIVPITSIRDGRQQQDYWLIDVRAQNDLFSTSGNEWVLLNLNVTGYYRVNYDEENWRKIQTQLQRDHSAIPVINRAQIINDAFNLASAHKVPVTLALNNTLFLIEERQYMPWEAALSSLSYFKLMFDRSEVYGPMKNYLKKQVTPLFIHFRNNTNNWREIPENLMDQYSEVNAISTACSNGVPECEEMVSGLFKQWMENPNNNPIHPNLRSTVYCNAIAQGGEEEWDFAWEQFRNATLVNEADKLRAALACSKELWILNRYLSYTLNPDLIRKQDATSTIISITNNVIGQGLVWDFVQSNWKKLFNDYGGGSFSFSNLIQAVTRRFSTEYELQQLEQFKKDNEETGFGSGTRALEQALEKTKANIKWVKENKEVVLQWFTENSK
72 kDa type IV collagenase, sequence (P08253 whole entry): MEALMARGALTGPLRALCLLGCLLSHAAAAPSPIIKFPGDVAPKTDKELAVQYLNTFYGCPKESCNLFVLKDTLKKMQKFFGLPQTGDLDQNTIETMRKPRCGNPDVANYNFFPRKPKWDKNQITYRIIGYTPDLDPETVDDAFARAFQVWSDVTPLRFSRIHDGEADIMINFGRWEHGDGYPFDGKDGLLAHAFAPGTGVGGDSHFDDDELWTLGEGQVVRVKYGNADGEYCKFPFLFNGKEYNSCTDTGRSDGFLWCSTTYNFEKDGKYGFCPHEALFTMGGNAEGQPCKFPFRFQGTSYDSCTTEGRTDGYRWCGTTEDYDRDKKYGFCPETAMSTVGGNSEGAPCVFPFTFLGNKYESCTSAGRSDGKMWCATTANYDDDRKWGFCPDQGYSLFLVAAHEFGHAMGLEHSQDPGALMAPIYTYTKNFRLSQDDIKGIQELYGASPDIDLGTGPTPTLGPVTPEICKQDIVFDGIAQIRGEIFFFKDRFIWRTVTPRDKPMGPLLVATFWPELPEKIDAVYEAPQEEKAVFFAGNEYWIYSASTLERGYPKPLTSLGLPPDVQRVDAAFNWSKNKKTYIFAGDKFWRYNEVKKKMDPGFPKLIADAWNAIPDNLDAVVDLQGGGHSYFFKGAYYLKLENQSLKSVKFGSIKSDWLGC

| IC50 (Aminopeptidase N) [µM] | IC50 [1] [nM] | SMILES |
| --- | --- | --- |
| 156 | 100 | COC(=O)[C@@H]1CC2(CN1S(=O)(=O)c1ccc(C)cc1)OCCO2 |
| 107 | 12 | O=C(NO)[C@@H]1CC2(CN1S(=O)(=O)c1ccccc1)OCCCCO2 |
| 82.7 | 11 | O=C(NO)[C@@H]1CC2(CN1S(=O)(=O)c1ccccc1)OCCCO2 |
| 48.5 | 3 | Cc1ccc(S(=O)(=O)N2CC3(C[C@H]2C(=O)NO)OCCO3)cc1 |
| 151 | 200 | COC(=O)[C@@H]1CC2(CN1S(=O)(=O)c1ccccc1)OCCO2 |
| 57.8 | 8 | O=C(NO)[C@@H]1CC2(CN1S(=O)(=O)c1ccccc1)OCCO2 |
| 142 | 9 | COc1ccc(/C=C/C(=O)N2C[C@@H](NC(=O)c3cccnc3)C[C@H]2C(=O)NO)cc1OC |
| 174 | 200 | COC(=O)[C@@H]1CC2(CN1S(=O)(=O)c1ccc(C)cc1)OCCCO2 |
| 61.8 | 6 | Cc1ccc(S(=O)(=O)N2CC3(C[C@H]2C(=O)NO)OCCCO3)cc1 |
| 135 | 1500 | COC(=O)[C@@H]1CC2(CN1S(=O)(=O)c1ccccc1)OCCCCO2 |
| 38.4 | 100 | COC(=O)[C@@H]1C[C@@H](O)CN1S(=O)(=O)c1ccc(C)cc1 (relative stereo) |
| 168 | 1100 | COC(=O)[C@@H]1CC2(CN1S(=O)(=O)c1ccccc1)OCCCO2 |
| 124 | 300 | COC(=O)[C@@H]1CC2(CN1S(=O)(=O)c1ccc(C)cc1)OCCCCO2 |
| 53.8 | 800 | COC(=O)[C@@H]1C[C@@H](O)CN1S(=O)(=O)c1ccccc1 (relative stereo) |
| 73.2 | 8 | Cc1ccc(S(=O)(=O)N2CC3(C[C@H]2C(=O)NO)OCCCCO3)cc1 |
| 54.9 | 400 | COC(=O)[C@@H]1CC(=O)CN1S(=O)(=O)c1ccc(C)cc1 |
| 92.6 | 9500 | COC(=O)[C@@H]1CC(=O)CN1S(C)(=O)=O |
| 75.8 | 2000 | COC(=O)[C@@H]1CC(=O)CN1S(=O)(=O)c1ccccc1 |
| 41.6 | 7100 | COC(=O)[C@@H]1C[C@@H](O)CN1S(C)(=O)=O (relative stereo) |
